# Experimental data taken from ChEMBL document CHEMBL2424583, “Structure-activity relationship and in vitro and in vivo evaluation of the potent cytotoxic anti-microtubule agent N-(4-methoxyphenyl)-N,2,6-trimethyl-6,7-dihydro-5H-cyclopenta[d]pyrimidin-4-aminium chloride and its analogues as antitumor agents” (J Med Chem, 2013).
# Activity calls are given as the source filed them. The calls are words filed in the database; no cut-off is given here.
# Key:
# [1] = biological target: Tubulin (Sus scrofa) (UniProt P02554+P02550); test: Displacement of [3H]-colchicine from pig brain tubulin at 1 uM after 10 mins by scintillation counting analysis relative to control
# [2] = system: Hs-578T; test: Cytotoxicity against human Hs578T cells assessed as growth inhibition after 48 hrs by SRB assay; assay type: functional
# [3] = system: DU-145; test: Cytotoxicity against human DU145 cells assessed as growth inhibition after 48 hrs by SRB assay; assay type: functional; conditions: DU-145, 48 h
# [4] = system: SN12C; test: Cytotoxicity against human SN12C cells assessed as growth inhibition after 48 hrs by SRB assay; assay type: functional
# [5] = system: SK-OV-3; test: Cytotoxicity against human SKOV3 cells assessed as growth inhibition after 48 hrs by SRB assay; assay type: functional; conditions: SK-OV-3, 48 h
# [6] = system: OVCAR-4; test: Cytotoxicity against human OVCAR4 cells assessed as growth inhibition after 48 hrs by SRB assay; assay type: functional; conditions: OVCAR-4, 48 h
# [7] = system: IGROV-1; test: Cytotoxicity against human IGROV1 cells assessed as growth inhibition after 48 hrs by SRB assay; assay type: functional; conditions: IGROV-1, 48 h
# [8] = system: SK-MEL-5; test: Cytotoxicity against human SK-MEL-5 cells assessed as growth inhibition after 48 hrs by SRB assay; assay type: functional; conditions: SK-MEL-5, 48 h
# [9] = system: SK-MEL-2; test: Cytotoxicity against human SK-MEL-2 cells assessed as growth inhibition after 48 hrs by SRB assay; assay type: functional; conditions: SK-MEL-2, 48 h
# [10] = system: MDA-MB-435; test: Cytotoxicity against human MDA-MB-435 cells assessed as growth inhibition after 48 hrs by SRB assay; assay type: functional; conditions: MDA-MB-435, 48 h
# [11] = system: LOX IMVI; test: Cytotoxicity against human LOXIMVI cells assessed as growth inhibition after 48 hrs by SRB assay; assay type: functional
# [12] = system: SF-295; test: Cytotoxicity against human SF295 cells assessed as growth inhibition after 48 hrs by SRB assay; assay type: functional; conditions: SF-295, 48 h
# [13] = system: SF-268; test: Cytotoxicity against human SF268 cells assessed as growth inhibition after 48 hrs by SRB assay; assay type: functional; conditions: SF-268, 48 h
# [14] = system: HCT-15; test: Cytotoxicity against human HCT15 cells assessed as growth inhibition after 48 hrs by SRB assay; assay type: functional; conditions: HCT-15, 48 h
# [15] = system: HCT-116; test: Cytotoxicity against human HCT116 cells assessed as growth inhibition after 48 hrs by SRB assay; assay type: functional; conditions: HCT-116, 48 h
# [16] = system: NCI-H522; test: Cytotoxicity against human NCI-H522 cells assessed as growth inhibition after 48 hrs by SRB assay; assay type: functional; conditions: NCI-H522, 48 h
# [17] = system: COLO 205; test: Cytotoxicity against human COLO205 cells assessed as growth inhibition after 48 hrs by SRB assay; assay type: functional; conditions: COLO 205, 48 h
# [18] = system: NCI-H322M; test: Cytotoxicity against human NCI-H322M cells assessed as growth inhibition after 48 hrs by SRB assay; assay type: functional
# [19] = system: K562; test: Cytotoxicity against human K562 cells assessed as growth inhibition after 48 hrs by SRB assay; assay type: functional; conditions: K562, 48 h
# [20] = Relative resistance, ratio of IC50 for beta3 tubulin overexpressed in human HeLa cells to IC50 for human HeLa cells
# Procedure, shortened: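 SRB antiproliferative assay on isogenic pairs: parental SK-OV-3 vs Pgp-overexpressing SK-OV-3 MDR-M6-6, and parental HeLa vs βIII-tubulin-transfected HeLa. IC50 is the mean ± SD of at least three independent experiments. Relative resistance (Rr) is the IC50 of the transduced line divided by the IC50 of the parental line.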
# [21] = system: MDA-MB-231; test: Antitumor activity against human MDA-MB-231 cells xenografted in athymic nude mouse assessed as net tumor log cell kill at 50 mg/kg, ip bid administered every other day started on day 14 followed by compound readministration every other day started on day 27; assay type: functional; conditions: route intraperitoneal
# Procedure, shortened: (§1)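 Female athymic nude mice were implanted sc with an MDA-MB-231T tumour fragment, and tumours were staged to about 125 mg. Drug was given ip in 10% DMSO in saline/Tween 80, with courses starting day 14 and repeated from day 27. There were 8 animals per treated group and 16 controls. Read-outs were body weight, deaths, median tumour mass as T/C, days to a predetermined size as T-C/C, and net log cell kill.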
# [22] = system: MDA-MB-231; test: Antitumor activity against human MDA-MB-231 cells xenografted in athymic nude mouse assessed as tumor log cell kill at 75 mg/kg, ip qd administered every other day started on day 14 for 5 days followed by compound readministration on day 27; assay type: functional; conditions: route intraperitoneal; procedure, shortened: as §1
# [23] = system: MDA-MB-231; test: Antitumor activity against human MDA-MB-231 cells xenografted in athymic nude mouse assessed as net tumor log cell kill at 50 mg/kg, ip qd administered on day 14 for 5 days followed by compound readministration on day 27; assay type: functional; conditions: route intraperitoneal; procedure, shortened: as §1
# [24] = system: MDA-MB-231; test: Antitumor activity against human MDA-MB-231 cells xenografted in athymic nude mouse assessed as tumor growth inhibition at 50 mg/kg, ip bid administered every other day started on day 14 followed by compound readministration every other day started on day 27 measured on day 31 relative to control; assay type: functional; conditions: route intraperitoneal; procedure, shortened: as §1
# [25] = system: MDA-MB-231; test: Antitumor activity against human MDA-MB-231 cells xenografted in athymic nude mouse assessed as tumor growth inhibition at 50 mg/kg, ip qd administered on day 14 for 5 days followed by compound readministration on day 27 measured on day 31 relative to control; assay type: functional; conditions: route intraperitoneal; procedure, shortened: as §1
# [26] = system: Mus musculus; test: Toxicity in athymic nude mouse xenografted in human MDA-MB-231 cells assessed as body weight loss at 50 mg/kg, ip qd administered on day 14 for 5 days followed by compound readministration on day 27 (reference value: 6.7%); assay type: organism-based; design: dose 50 mg/kg, route intraperitoneal; conditions: in vivo, 120 h
# [27] = system: MDA-MB-231; test: Antitumor activity against human MDA-MB-231 cells xenografted in athymic nude mouse assessed as tumor free state at 50 mg/kg, ip bid administered every other day started on day 14 followed by compound readministration every other day started on day 27 measured on day 41; assay type: functional, organism-based; design: dose 50 mg/kg
# Procedure, shortened: (§2)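 Female athymic nude mice carried sc MDA-MB-231T tumor fragments staged to about 125 mg. Compound was given ip as a solution in 10% DMSO in saline/Tween 80, with courses beginning day 14 and repeated from day 27. Groups had 8 animals, with 16 vehicle controls. Animals were scored as tumor-free on day 41.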
# [28] = system: MDA-MB-231; test: Antitumor activity against human MDA-MB-231 cells xenografted in athymic nude mouse assessed as tumor free state at 75 mg/kg, ip qd administered every other day started on day 14 for 5 days followed by compound readministration on day 27 measured on day 41; assay type: functional, organism-based; design: dose 75 mg/kg; procedure, shortened: as §2
# [29] = system: MDA-MB-231; test: Antitumor activity against human MDA-MB-231 cells xenografted in athymic nude mouse assessed as tumor free state at 50 mg/kg, ip qd administered on day 14 for 5 days followed by compound readministration on day 27 measured on day 41; assay type: functional, organism-based; design: dose 50 mg/kg; procedure, shortened: as §2
# Tubulin (Sus scrofa), sequence (P02550 whole entry, looked up): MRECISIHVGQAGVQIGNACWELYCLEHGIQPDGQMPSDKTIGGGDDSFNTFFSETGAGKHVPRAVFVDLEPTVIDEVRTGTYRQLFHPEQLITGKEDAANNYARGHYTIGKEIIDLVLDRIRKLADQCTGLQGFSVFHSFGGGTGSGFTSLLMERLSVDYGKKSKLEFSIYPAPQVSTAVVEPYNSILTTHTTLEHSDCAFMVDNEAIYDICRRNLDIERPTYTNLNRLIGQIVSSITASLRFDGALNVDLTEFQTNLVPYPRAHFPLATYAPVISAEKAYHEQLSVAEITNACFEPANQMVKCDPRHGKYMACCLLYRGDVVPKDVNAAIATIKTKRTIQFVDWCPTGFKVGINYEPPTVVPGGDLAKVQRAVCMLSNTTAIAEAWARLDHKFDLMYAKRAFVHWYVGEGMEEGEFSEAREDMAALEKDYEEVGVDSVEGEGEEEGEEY
# Tubulin (Sus scrofa), sequence (P02554 whole entry, looked up): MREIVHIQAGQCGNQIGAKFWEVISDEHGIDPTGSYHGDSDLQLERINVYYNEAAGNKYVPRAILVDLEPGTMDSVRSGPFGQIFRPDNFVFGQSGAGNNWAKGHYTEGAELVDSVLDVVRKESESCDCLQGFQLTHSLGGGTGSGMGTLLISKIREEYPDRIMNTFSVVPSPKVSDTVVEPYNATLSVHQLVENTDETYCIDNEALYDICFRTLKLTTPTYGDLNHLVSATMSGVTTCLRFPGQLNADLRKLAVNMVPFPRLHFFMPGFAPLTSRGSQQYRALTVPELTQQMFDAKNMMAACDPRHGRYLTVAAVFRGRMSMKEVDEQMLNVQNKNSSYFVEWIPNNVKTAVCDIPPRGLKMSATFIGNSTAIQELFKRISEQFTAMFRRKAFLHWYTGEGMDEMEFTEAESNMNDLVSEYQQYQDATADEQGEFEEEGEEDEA
Compound,inhibition [1],GI50 [2],GI50 [3],GI50 [4],GI50 [5],GI50 [6],GI50 [7],GI50 [8],GI50 [9],GI50 [10],GI50 [11],GI50 [12],GI50 [13],GI50 [14],GI50 [15],GI50 [16],GI50 [17],GI50 [18],GI50 [19],also measured
COc1ccc(N(C)c2nc(C)nc3c2CC(C)C3)cc1.Cl (racemic),60%,< 0.01 µM,0.0214 µM,0.0318 µM,0.0275 µM,0.0268 µM,0.011 µM,< 0.01 µM,0.0331 µM,< 0.01 µM,0.0227 µM,< 0.01 µM,0.0152 µM,< 0.01 µM,0.0151 µM,< 0.01 µM,0.0183 µM,0.059 µM,< 0.01 µM,Ratio IC50 [20]: 0.6
COc1ccc(N(C)c2nc(C)nc3c2CCC3)cc1.Cl,70%,< 0.01 µM,0.0196 µM,0.033 µM,0.0146 µM,0.0229 µM,0.0128 µM,< 0.01 µM,0.0119 µM,< 0.01 µM,0.0184 µM,< 0.01 µM,0.0139 µM,< 0.01 µM,< 0.01 µM,< 0.01 µM,< 0.01 µM,0.0488 µM,< 0.01 µM,LCK [21]: -1.3; LCK [22]: -1.5; LCK [23]: -1.4; T/C [24]: 25%; T/C [25]: 20%; %max [26]: 7.7%; Activity [27]: Active; Activity [28]: Active; Activity [29]: Active
